Results published in article PMC8572679 (Journal of Pharmaceutical Analysis, 2020).

Tests used:
CYP51 enzyme lysate = CYP51 enzyme lysate (Saccharomyces cerevisiae, UniProt P10614); test: Enzymatic reaction in recombinant CYP51 enzyme lysate; format: biochemical, Saccharomyces cerevisiae S288C; details: NADPH 0.5 mM, 0-4 h
[1] = Pharmacokinetics of BBR, M1 and M2 in vivo after single oral administration; details: ICR mice; for level in plasma (below the lower limit of quantitation): any of the time points; for AUC(0-t) / AUC(0-inf) / Cmax / MRT last / MRT inf / half-life: ICR, mouse, plasma, po, 200 mg/kg, two-compartment model, mean ± SD; for AUC(0-t): AUC(0–24 h); for AUC(0-t) / AUC(0-inf) / Cmax / MRT last / MRT inf: BBR in plasma; for MRT last: MRT(0–24 h); for MRT inf: MRT(0−∞); for half-life: t1/2, BBR in plasma
Procedure, shortened: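 Male ICR mice, fasted 12 h, got a single oral dose of BBR 200 mg/kg + voriconazole 30 mg/kg, with food allowed after 3 h. Retrobulbar blood was drawn into heparinised tubes at 0.17–24 h (11 times) and stored at −20 °C. 100 μL plasma was precipitated with 300 μL methanol containing internal standard. BBR, M1 and M2 were measured by LC-MS/MS, with a curve of 1–1000 ng/mL and a lower limit of quantitation of 1 ng/mL.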

[2] = cited from earlier work
gut microbiota = test: 16S rRNA analysis of the feces of ICR mice after oral administration; format: in vivo
CYP51 = test: Activity of CYP51 in four standard bacterial strains; format: cell-based, E. faecalis, S. epidermidis, E. cloacae, and E. faecium
Procedure, shortened: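 The four strains were resuscitated, plate-counted and diluted to equal density. 100 μL culture went into 0.9 mL sterile anaerobic medium, N₂-flushed, sealed and held at 37 °C. Groups were methanol control, 10 μL of 50 mg/mL BBR, or BBR plus 3.5 μg/mL voriconazole. After 48 and 72 h, cells were sonicated and CYP51 activity was measured by sterol 14α-demethylase ELISA kit.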

[3] = tested on: mouse intestinal microsomes; test: Metabolism of BBR in mouse intestinal microsomes in vitro; format: in vitro ADME; details: BBR 50 mg/mL + voriconazole 3.5 μg/mL
[4] = tested on: E. faecalis, S. epidermidis, E. cloacae, and E. faecium; test: Metabolism of BBR in the four standard bacterial strains; format: in vitro ADME; details: BBR 50 mg/mL + voriconazole 3.5 μg/mL, 72 h
Procedure, shortened: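 Plate-counted strains, equalised in density, were put in anaerobic medium (100 μL culture + 0.9 mL), N₂-flushed, sealed and preincubated 1 h at 37 °C. Each got 10 μL BBR (50 mg/mL solution) ± voriconazole (3.5 μg/mL solution) or methanol control and was incubated 48 and 72 h. It was quenched with 1 mL methanol containing internal standard and centrifuged. BBR, M1 and M2 were measured by LC-MS/MS (curve 1–1000 ng/mL) and % BBR metabolism calculated.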

mice gut microbiota = test: Metabolism of BBR by the mice gut microbiota in vitro; format: in vitro ADME; details: BBR 50 mg/mL + voriconazole 3.5 μg/mL vs BBR group
Procedure, shortened: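 Mouse colon contents were homogenised anaerobically, 1 g in 20 mL autoclaved anaerobic medium, and preincubated 60 min at 37 °C under N₂. 1 mL culture received 10 μL methanol solution (BBR 50 mg/mL + voriconazole 3.5 μg/mL, BBR alone, or methanol control), was sealed and incubated at 37 °C for 12–72 h. It was quenched with methanol, centrifuged, diluted 50-fold and precipitated with methanol plus internal standard. BBR, M1 and M2 were measured by LC-MS/MS (ESI+), curve 1–1000 ng/mL.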

[5] = oral BBR 200 mg/kg + voriconazole 30 mg/kg
[6] = feces 24 h after oral BBR, vs control group, P < 0.05

Sequence of CYP51 enzyme lysate (P10614 2-530): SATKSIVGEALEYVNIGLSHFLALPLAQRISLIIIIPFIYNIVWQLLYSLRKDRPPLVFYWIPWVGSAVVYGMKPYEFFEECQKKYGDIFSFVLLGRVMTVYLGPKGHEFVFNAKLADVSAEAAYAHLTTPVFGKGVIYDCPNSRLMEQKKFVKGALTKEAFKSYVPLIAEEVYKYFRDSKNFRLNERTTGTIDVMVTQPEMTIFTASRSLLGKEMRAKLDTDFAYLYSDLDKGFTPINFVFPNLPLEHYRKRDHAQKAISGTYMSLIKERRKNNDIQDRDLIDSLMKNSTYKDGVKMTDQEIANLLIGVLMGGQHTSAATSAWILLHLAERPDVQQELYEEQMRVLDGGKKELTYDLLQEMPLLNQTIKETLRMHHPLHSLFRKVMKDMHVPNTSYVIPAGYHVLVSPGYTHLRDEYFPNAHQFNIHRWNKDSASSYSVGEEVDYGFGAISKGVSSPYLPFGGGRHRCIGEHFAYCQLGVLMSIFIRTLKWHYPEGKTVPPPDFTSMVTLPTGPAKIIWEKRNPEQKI

Structure (SMILES): CC(C)=CCC[C@@H](C)[C@H]1CC[C@@]2(C)C3=C(CC[C@]12C)[C@@]1(C)CC[C@H](O)C(C)(C)[C@@H]1CC3 [Lanosterol]
- production ratio of demethylated metabolite FF-MAS (CYP51 enzyme lysate; lanosterol 10 μg/mL, CYP51 enzyme lysate): increased significantly

Structure (SMILES): COc1c(O)ccc2cc3[n+](cc12)CCc1cc2c(cc1-3)OCO2 [M1, Thalifendine]
- level in plasma (below the lower limit of quantitation) [1, 5]: < 1 ng/mL

Structure (SMILES): COc1ccc2cc3[n+](cc2c1O)CCc1cc2c(cc1-3)OCO2 [M2, Berberrubine]
- level in plasma (below the lower limit of quantitation) [1, 5]: < 1 ng/mL

Structure (SMILES): COc1ccc2cc3[n+](cc2c1OC)CCc1cc2c(cc1-3)OCO2 [BBR, Berberine]
- share of BBR that could enter the blood (absorption rate) [2]: less than 10%
- production ratios of M1 and M2 (CYP51 enzyme lysate; BBR 10 μg/mL, CYP51 enzyme lysate compared with the control): significantly increased
- abundance of Porphyromonadaceae (family level) (gut microbiota; after oral BBR, vs control group, P < 0.05 (Fig. S2)): significant increase
- abundance of the genus Parabacteroides (gut microbiota; [6]): significant increase
- abundances of five genera (Tyzzerella 3, Rikenellaceae RC9 gut group, Roseburia, Tyzzerella, Ruminococcus 1) (gut microbiota; [6]): significant decrease
- AUC(0-t) [1, 5]: 299 ± 56.4 ng·h/mL
- AUC(0-t) ([1]; oral BBR 200 mg/kg): 272 ± 68.4 ng·h/mL
- AUC(0-inf) [1, 5]: 388 ± 103 ng·h/mL
- AUC(0-inf) ([1]; oral BBR 200 mg/kg): 334 ± 79.3 ng·h/mL
- Cmax [1, 5]: 64.5 ± 20.1 ng/mL
- Cmax ([1]; oral BBR 200 mg/kg): 44.3 ± 10.4 ng/mL
- MRT last [1, 5]: 6.5 ± 1.4 h
- MRT last ([1]; oral BBR 200 mg/kg): 7.39 ± 1.71 h
- MRT inf [1, 5]: 10.4 ± 2.32 h
- MRT inf ([1]; oral BBR 200 mg/kg): 12.7 ± 5.85 h
- half-life [1, 5]: 9.91 ± 5.26 h
- half-life ([1]; oral BBR 200 mg/kg): 8.44 ± 5.55 h
- activity of CYP51 compared with that in the strains alone (CYP51; four strains incubated with 50 mg/mL BBR for 72 h): not significantly different

Structure (SMILES): C[C@@H](c1ncncc1F)[C@](O)(Cn1cncn1)c1ccc(F)cc1F [voriconazole]
- decrease of production of M1 after adding voriconazole ([3]; 30 min): 21%
- decrease of production of M2 after adding voriconazole ([3]; 30 min): 28%
- decrease of production of M1 after adding voriconazole ([3]; 60 min): 25%
- decrease of production of M2 after adding voriconazole ([3]; 60 min): 26%
- decrease of production of M1 after adding voriconazole ([3]; 120 min): 20%
- decrease of production of M2 after adding voriconazole ([3]; 120 min): 30%
- abundances of Parabacteroides, Tyzzerella 3, Rikenellaceae RC9 gut group, Roseburia, Tyzzerella, Ruminococcus 1 and Porphyromonadaceae after the addition of voriconazole (gut microbiota; oral BBR 200 mg/kg + voriconazole 30 mg/kg vs BBR 200 mg/kg (Fig. S3)): did not change significantly
- level of M2 produced by each strain after the addition of voriconazole [4]: below the lower limit of quantitation
- level of M1 produced by each strain after the addition of voriconazole ([4]; vs BBR group): significantly reduced
- percentage of residual BBR after the addition of voriconazole (mice gut microbiota): significantly increased
- production of M1 after the addition of voriconazole (mice gut microbiota): significantly decreased
- production of M2 after the addition of voriconazole (mice gut microbiota): significantly decreased
- CYP51 activity after the addition of voriconazole (CYP51; four strains, BBR 50 mg/mL + voriconazole 3.5 μg/mL, 72 h): reduced
